An excerpt weighted towards active compounds, which were near 1.4% of everything screened.
CAL PDZ FP-1: untagged CAL PDZ binding inhibitors, primary screen, biochemical, fluorescence polarization, HTS | Golgi-associated PDZ and coiled-coil motif-containing protein (Homo sapiens), Q9HD26 | purified CAL PDZ, TMR-peptide fluorescence polarization, 1 h | inhibition, % at 24.9 µM | 300,000 tested, 0.92% active;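 active = mean inhibition of at least 30% with at least half of replicates also reaching 30%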;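 also: 0% = DMSO neutral control and 100% = excess unlabeled competitor peptide PRC23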
Tn6 DDE FP: inhibitors of Tn6 peptide binding to fibrin DD(E), primary screen, biochemical, fluorescence polarization, human fibrin, Tn6 probe; Fibrinogen beta chain (Homo sapiens), P02675; Fibrin DD(E) TRITC-Tn6 fluorescence polarization displacement; inhibition, % at 8.3 µM; 370,000 tested, 0.21% active; AID 720509, 2013;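 active = inhibition above a per-campaign cutoff: mean of compounds within control limits plus 3 SD, cut at about 15% in these data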;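 also: 0% = median of all compound wells on the plate and 100% = blocking peptide control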
CAL PDZ FP-2: CAL PDZ peptide-binding inhibitors, primary screen, biochemical, fluorescence polarization, Cer-tagged CAL PDZ, HTS; Golgi-associated PDZ and coiled-coil motif-containing protein (Homo sapiens), Q9HD26; purified CAL PDZ, TMR-peptide fluorescence polarization, 1 h; inhibition, % at 20 µM; 330,000 tested, 0.02% active; AID 504414, 2011;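 active = highest replicate inhibition of at least 40%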;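 also: plate controls were DMSO neutral control wells for no effect and unlabeled competitor peptide control wells for full effect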
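Material: tagged CAL PDZ domain; buffer or medium: 25 mM sodium phosphate pH 7.4, 150 mM NaCl, TCEP, IgG, Thesit; compound dosing: single point, 20 µM; schedule: 1 h incubation at room temperature before polarization reading; measured by: FP readout, S and P plane fluorescence; read-out basis: percent inhibition from loss of millipolarization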
Arr AP2 block: inhibitors of beta-arrestin/AP2 binding, primary screen, biochemical, GPCR trafficking, flow cytometry; beta-arrestin 1 C-terminal peptide binding to AP2 beta2-adaptin appendage (human); FITC-arrestin peptide / GST-AP2 beads; AP2 beta2 appendage carries R879A mutation; inhibition, % at 10 µM; 340,000 tested, 0.31% active; AID 504490, 2011;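 active = inhibition above a set limit, near 3 SD of compounds lacking own fluorescence, cut at about 54% in these data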;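 also: plate controls were DMSO wells for no effect and 5 µM unlabelled arrestin peptide for full effect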
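System: GST-AP2 R879A glutathione beads. Medium: PBS with 0.05% Tween 20 and 0.1% BSA. Also added: FITC-arrestin peptide, 50 nM. Incubation: 12 min plus 1 h, RT. Measured by: high-throughput flow cytometry of beads, ex 488, em 535 nm. Evaluation: percent drop in bead-associated FITC signal.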
Tn7 DDE FP: inhibitors of Tn7 peptide binding to fibrin DD(E), primary screen, biochemical, fluorescence polarization, human fibrin, Tn7 probe; Fibrinogen beta chain (Homo sapiens), P02675; FP displacement of FITC-Tn7 peptide from fibrin DD(E); 0% = median of compound wells per plate; inhibition, % at 8.3 µM; 370,000 tested, 0.13% active;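 active = inhibition above the mean of compounds falling within the control limits plus 3 SD of them, cut at about 14% in these data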;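 also: 0% = plate median of compound wells and 100% = 10 µM Aha-Tn7 peptide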
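Also added: labelled Tn7 tracer, 0.1 µM; Assay system: human fibrin DD(E) protein; Amount: 2 µM fibrin DD(E); Schedule: 10 min compound pre-incubation, 3 h probe incubation at room temperature; Repeats: one replicate per compound; Read-out basis: percent inhibition; Measured by: fluorescence polarization of the labelled Tn7 tracer.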
Arr AP2 CP1: inhibitors of arrestin peptide binding to AP2, confirmation, biochemical, cherry pick 1, flow cytometry beads; shares compounds with Arr AP2 block; 1,300 tested, 2% active; inhibition, % at 10 µM; GST-AP2 beads, FITC arrestin peptide binding; GST-fused beta2-adaptin appendage, R879A mutant;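 active = inhibition above a set limit, roughly 3 SD of non-fluorescent compound noise, cut at about 38% in these data; inactive = inhibition at or below that limit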;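 also: loss of bead fluorescence from 50 nM FITC arrestin peptide bound to appendage; 0% = negative control wells and 100% = excess unlabelled arrestin peptide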
Target sequence (P63010 whole entry, looked up, the tested form may be a part, one chain of several): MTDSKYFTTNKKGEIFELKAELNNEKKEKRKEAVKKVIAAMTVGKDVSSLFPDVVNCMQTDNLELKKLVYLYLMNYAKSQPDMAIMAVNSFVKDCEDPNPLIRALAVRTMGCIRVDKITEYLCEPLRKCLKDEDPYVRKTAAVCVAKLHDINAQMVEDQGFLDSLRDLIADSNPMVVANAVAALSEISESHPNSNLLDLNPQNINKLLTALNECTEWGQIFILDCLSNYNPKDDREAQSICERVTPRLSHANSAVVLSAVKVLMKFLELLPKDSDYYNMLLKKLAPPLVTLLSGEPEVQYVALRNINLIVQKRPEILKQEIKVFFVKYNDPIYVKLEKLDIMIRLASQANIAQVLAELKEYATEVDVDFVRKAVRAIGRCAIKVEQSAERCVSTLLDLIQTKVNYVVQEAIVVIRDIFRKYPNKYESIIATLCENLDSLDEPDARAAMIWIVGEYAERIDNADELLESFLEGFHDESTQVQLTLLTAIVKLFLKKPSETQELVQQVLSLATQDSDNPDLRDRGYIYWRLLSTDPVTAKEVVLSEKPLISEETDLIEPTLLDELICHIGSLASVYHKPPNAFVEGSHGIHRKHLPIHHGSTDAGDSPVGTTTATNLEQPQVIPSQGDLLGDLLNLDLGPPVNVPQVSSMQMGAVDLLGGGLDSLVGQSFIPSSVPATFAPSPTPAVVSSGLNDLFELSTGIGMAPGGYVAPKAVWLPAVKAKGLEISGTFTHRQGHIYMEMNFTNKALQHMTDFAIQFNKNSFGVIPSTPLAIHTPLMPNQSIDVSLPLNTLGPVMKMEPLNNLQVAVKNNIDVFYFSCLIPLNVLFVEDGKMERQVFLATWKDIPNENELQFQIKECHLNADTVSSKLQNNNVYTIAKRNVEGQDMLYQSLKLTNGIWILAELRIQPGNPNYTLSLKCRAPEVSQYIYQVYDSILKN
GST GSH counter: GST-fluorescein capture on glutathione beads, confirmation, artefact control for arrestin-AP2 inhibitor project, biochemical, cherry pick 1, flow cytometry | shares compounds with Arr AP2 block | GST-fluorescein binding to GSH beads, fluorescence, counter-screen | inhibition, % at 10 µM | 1,300 tested, 2% active | AID 588338, 2011;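 active = inhibition above 50%, about 3 SD of the inhibition seen with non-fluorescent compounds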;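 also: fluorescein maleimide labelled GST captured on 4 micron glutathione beads; higher means more loss of bead fluorescence from quenching or blocked binding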
Active calls of the source: *.

Screening CCOC(=O)N1CCC(=NNC(=O)c2cc3ccccc3cc2O)CC1 returned Tn6 DDE FP -14, CAL PDZ FP-2 -4, Arr AP2 block 13 and Tn7 DDE FP -1.
Screening O=C(COC(=O)Cn1cnc2ccccc21)Nc1ccc2c(c1)C(=O)c1ccccc1C2=O returned CAL PDZ FP-1 -4, Tn6 DDE FP -5, CAL PDZ FP-2 -3, Arr AP2 block 100*, Tn7 DDE FP -3, Arr AP2 CP1 24 and GST GSH counter 33.
Screening COc1ccc(-c2c(Cc3ccccc3)nc(NC(=O)c3ccccc3)n2Cc2ccccc2)cc1 returned Tn6 DDE FP -5 and Tn7 DDE FP -2.
Screening C/C=C(/C)C(=O)Nc1cccc(C2=NOC3(C2)C[C@@H](C(N)=O)N(C(=O)CC)C3)c1 (stereo not given in full) returned CAL PDZ FP-1 -2, Tn6 DDE FP 7, CAL PDZ FP-2 0 and Tn7 DDE FP 0.
For COc1cccc(C(=O)N[C@H](C(=O)N2CCC[C@H]2C(=O)NCCc2ccccc2Cl)c2ccccc2)c1 the results were Tn6 DDE FP -11 and Tn7 DDE FP -2.
N#Cc1c(NC(=O)CSc2ncnc3c2cnn3-c2ccccc2Cl)sc2c1CCCC2 was read as CAL PDZ FP-1 -3, Tn6 DDE FP -3, CAL PDZ FP-2 -1, Arr AP2 block 60*, Tn7 DDE FP 5, Arr AP2 CP1 -19 and GST GSH counter 0.
For CC1CCCC(NC(=O)CN2CCN(S(=O)(=O)c3ccc(Br)s3)CC2)C1C (stereo not given) the results were CAL PDZ FP-1 -1, Tn6 DDE FP -1, CAL PDZ FP-2 0, Arr AP2 block 64*, Tn7 DDE FP 6, Arr AP2 CP1 -12 and GST GSH counter -8.
Cc1[nH]c2ccccc2c1-c1csc(NC(=O)CN2CCOCC2)n1 was read as Tn6 DDE FP 3, CAL PDZ FP-2 0, Arr AP2 block 57*, Tn7 DDE FP 0, Arr AP2 CP1 -2 and GST GSH counter 5.
Screening CC(CNC(=O)C(C)(C)C)NC(=O)C(C)(C)C (stereo not given) returned CAL PDZ FP-1 -5, Tn6 DDE FP -8, CAL PDZ FP-2 0, Arr AP2 block -18 and Tn7 DDE FP 9.
Screening Fc1ccc(-c2n[nH]c(=S)n2N=Cc2cccc(OCc3ccccc3)c2)cc1 returned Tn6 DDE FP -6 and Tn7 DDE FP -11.
For COc1ccc(CC(=O)Nc2c(C(=O)N3CCN(c4ncccn4)CC3)oc3ccccc23)cc1OC the results were CAL PDZ FP-1 -4, Tn6 DDE FP -1, CAL PDZ FP-2 -2, Arr AP2 block -2 and Tn7 DDE FP -5.
Screening CC(C(=O)Nc1ccc2c(c1)OCCO2)c1ccc([N+](=O)[O-])cc1 (stereo not given) returned CAL PDZ FP-1 -6, Tn6 DDE FP -3, CAL PDZ FP-2 0, Arr AP2 block -1 and Tn7 DDE FP 2.
O=C(COC(=O)c1cc(=O)c2ccccc2o1)NCc1ccc(Cl)cc1 was read as Tn6 DDE FP 2 and Tn7 DDE FP 7.
For CCN1CCN(C(=O)NC2CCCCC2)CC1 the results were CAL PDZ FP-1 -1, Tn6 DDE FP 1, CAL PDZ FP-2 1, Arr AP2 block 26 and Tn7 DDE FP 0.
C[C@H](O)[C@@H]1CN2CCc3c([nH]c4cccc(-c5ccccc5)c34)[C@@H]2C[C@@H]1N(C)C(=O)c1ccco1 was read as Tn6 DDE FP 6 and Tn7 DDE FP 0.
Nc1nc(-c2ccccc2)nc2sc3c(c12)CCCC3 was read as CAL PDZ FP-1 -3, Tn6 DDE FP -5, CAL PDZ FP-2 0, Arr AP2 block 65*, Tn7 DDE FP 6, Arr AP2 CP1 21 and GST GSH counter -3.
CCOc1ncccc1C(=O)Nc1ccc(S(=O)(=O)N2CCCC2)cc1 was read as Tn6 DDE FP -3, CAL PDZ FP-2 0, Arr AP2 block 29 and Tn7 DDE FP 6.
CC(C)C(=O)N1CCN(c2ccccc2NC(=O)c2cccc(Cl)c2)CC1 was read as CAL PDZ FP-1 0, Tn6 DDE FP -2, CAL PDZ FP-2 -1, Arr AP2 block -2 and Tn7 DDE FP -4.
O=C(COc1coc(CN2CCc3ccccc3C2)cc1=O)Nc1ccccc1F was read as CAL PDZ FP-1 -2, Tn6 DDE FP 0, CAL PDZ FP-2 -3, Arr AP2 block 65*, Tn7 DDE FP -8, Arr AP2 CP1 -10 and GST GSH counter 10.
`CN(CCO)c1ccc2c(c1)Oc1ccccc1CN(Cc1cn(Cc3ccc(C(F)(F)F)cc3)nn1)S2(=O)=O` gave Tn6 DDE FP 8 and Tn7 DDE FP 1.
CCCCOC(=O)CCCN1C(=O)/C(=C2\SC(=S)N(CCCC(=O)OCCCC)C2=O)SC1=S was read as Tn6 DDE FP -1, Arr AP2 block 67*, Tn7 DDE FP -2, Arr AP2 CP1 10 and GST GSH counter 4.
`Cc1cc(N/N=C/c2cccc(Br)c2)nc2ccccc12` gave CAL PDZ FP-1 0, Tn6 DDE FP 0, CAL PDZ FP-2 0, Arr AP2 block 57*, Tn7 DDE FP -7, Arr AP2 CP1 5 and GST GSH counter 0.
For Cn1c(N)c(C(=O)COC(=O)c2ccc(F)cc2Cl)c(=O)n(C)c1=O the results were CAL PDZ FP-1 9, Tn6 DDE FP -4, CAL PDZ FP-2 -2, Arr AP2 block -12, Tn7 DDE FP -9, Arr AP2 CP1 11 and GST GSH counter 7.
CN1CCN(c2cc(N3CCN(C(=O)c4ccco4)CC3)c3c4c(onc24)-c2ccccc2C3=O)CC1 was read as CAL PDZ FP-1 -14, CAL PDZ FP-2 -3 and Arr AP2 block 27.
O=C(COc1coc(CN2CCc3ccccc3C2)cc1=O)Nc1cccc(F)c1 was read as CAL PDZ FP-1 -1, Tn6 DDE FP -6, CAL PDZ FP-2 -1, Arr AP2 block -25 and Tn7 DDE FP 13.
